pIC50: −log10 of the molar value. Active and inactive are the calls of the source.
Columns and labels:
[1] = test system: SW-620; experiment: Induction of apoptosis in human SW620 cells assessed as late apoptotic cells at 5 uM after 24 hrs by Annexin V-FITC/propidium iodide staining based flow cytometry (reference value: 0.43%); assay type: functional
[2] = test system: SW-620; experiment: Induction of apoptosis in human SW620 cells assessed as late apoptotic cells at 1.25 uM after 48 hrs by Annexin V-FITC/propidium iodide staining based flow cytometry (reference value: 0.2%); assay type: functional
[3] = test system: SW-620; experiment: Induction of apoptosis in human SW620 cells assessed as live cells at 5 uM after 24 hrs by Annexin V-FITC/propidium iodide staining based flow cytometry (reference value: 97.03%); assay type: functional
[4] = Cytotoxicity against human EJ28 cells assessed as inhibition of cell proliferation at 20 uM after 72 hrs by MTT assay relative to control; assay type: functional; conditions: EJ-28, 72 h
Summary of the method: (§1)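 Single-concentration screen at 20 μM with 72 h exposure in DMEM with 10% FBS, final DMSO 0.1%. Read-out was MTT (5 mg/mL, 4 h, 37°C), DMSO solubilisation and absorbance at 570 nm, expressed as percent inhibition. Lines reaching a threshold percentage went on to IC50 determination.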

[5] = test system: SW-620; experiment: Induction of apoptosis in human SW620 cells assessed as necrotic cells at 2.5 uM after 72 hrs by Annexin V-FITC/propidium iodide staining based flow cytometry (reference value: 0.27%); assay type: functional
[6] = test system: SW-620; experiment: Induction of apoptosis in human SW620 cells assessed as necrotic cells at 5 uM after 72 hrs by Annexin V-FITC/propidium iodide staining based flow cytometry (reference value: 0.27%); assay type: functional
[7] = Cytotoxicity against human EJ28 cells after 72 hrs by MTT assay; assay type: functional, cell-based; conditions: EJ-28, 72 h
Summary of the method: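 Tumour lines kept in DMEM with 10% FBS and 1% penicillin/streptomycin at 37°C, 5% CO2. Seeded at 1500-5000 cells/well by doubling time and size, 24 h, then compound in DMSO-containing medium (final DMSO 0.1%) for 72 h. MTT (5 mg/mL) 4 h at 37°C, DMSO solubilisation, absorbance at 570 nm.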

[8] = test system: SW-620; experiment: Cytotoxicity against human SW620 cells assessed as inhibition of cell proliferation at 20 uM after 72 hrs by MTT assay relative to control; assay type: functional; conditions: SW-620, 72 h; summary of the method: as §1
[9] = test system: NHDF; experiment: Cytotoxicity against NHDF after 72 hrs by MTT assay; assay type: cell-based; conditions: Homo sapiens
Summary of the method: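 NHDF grown in DMEM with 5% FBS at 37°C, 5% CO2. Seeded at 1500-5000 cells/well, 24 h, then compound added in DMSO-containing medium (final DMSO 0.1%) for 72 h. MTT (5 mg/mL in medium) added for 4 h at 37°C, formazan dissolved in DMSO, absorbance read at 570 nm.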

[10] = test system: SW-620; experiment: Induction of apoptosis in human SW620 cells assessed as live cells at 1.25 uM after 72 hrs by Annexin V-FITC/propidium iodide staining based flow cytometry (reference value: 97.34%); assay type: functional
[11] = test system: SW-620; experiment: Induction of apoptosis in human SW620 cells assessed as early apoptotic cells at 5 uM after 48 hrs by Annexin V-FITC/propidium iodide staining based flow cytometry (reference value: 2.75%); assay type: functional
[12] = test system: SW-620; experiment: Induction of apoptosis in human SW620 cells assessed as necrotic cells at 10 uM after 24 hrs by Annexin V-FITC/propidium iodide staining based flow cytometry (reference value: 0.15%); assay type: functional
[13] = test system: SW-620; experiment: Induction of apoptosis in human SW620 cells assessed as late apoptotic cells at 5 uM after 72 hrs by Annexin V-FITC/propidium iodide staining based flow cytometry (reference value: 0.29%); assay type: functional
[14] = test system: SW-620; experiment: Induction of apoptosis in human SW620 cells assessed as early apoptotic cells at 5 uM after 72 hrs by Annexin V-FITC/propidium iodide staining based flow cytometry (reference value: 2.1%); assay type: functional
[15] = test system: SW-620; experiment: Induction of apoptosis in human SW620 cells assessed as live cells at 2.5 uM after 48 hrs by Annexin V-FITC/propidium iodide staining based flow cytometry (reference value: 96.26%); assay type: functional
[16] = test system: SW-620; experiment: Cell cycle arrest in human SW620 cells assessed as accumulation at G2/M phase at 2.5 uM after 24 hrs by propidium iodide staining based flow cytometry (reference value: 19%); assay type: functional
[17] = test system: SW-620; experiment: Induction of apoptosis in human SW620 cells assessed as necrotic cells at 10 uM after 72 hrs by Annexin V-FITC/propidium iodide staining based flow cytometry (reference value: 0.27%); assay type: functional
[18] = test system: SW-620; experiment: Anticlonogenic activity against human SW620 cells assessed as colony formation at 0.3125 uM after 10 days by crystal violet staining based imaging analysis (reference value: 100%); assay type: functional
Summary of the method: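 SW620 cells seeded at 1000 cells/well in DMEM, left overnight at 37°C, 5% CO2, then exposed to compound for ten days with drug-containing medium renewed every three days. Cells were PBS-washed, fixed in 4% paraformaldehyde for 15 min, stained with 0.5% (w/v) crystal violet for 10 min, air-dried, photographed, and colonies quantified by image analysis.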

[19] = test system: SW-620; experiment: Induction of apoptosis in human SW620 cells assessed as live cells at 2.5 uM after 24 hrs by Annexin V-FITC/propidium iodide staining based flow cytometry (reference value: 97.03%); assay type: functional
[20] = test system: SW-620; experiment: Inhibition of colony formation in human SW620 cells at 1.25 to 5 uM after 10 days by crystal violet staining based assay; assay type: functional, cell-based
Summary of the method: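 SW620 cells seeded at 1000 cells/well in DMEM and incubated overnight at 37°C, 5% CO2. Compound-containing medium was given for ten days and renewed every three days. Cells were then washed with PBS, fixed 15 min in 4% paraformaldehyde, stained 10 min with 0.5% (w/v) crystal violet, washed, air-dried and photographed. Colony formation was quantified from the images.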

[21] = test system: SW-620; experiment: Induction of apoptosis in human SW620 cells assessed as live cells at 2.5 uM after 72 hrs by Annexin V-FITC/propidium iodide staining based flow cytometry (reference value: 97.34%); assay type: functional
[22] = test system: SW-620; experiment: Cell cycle arrest in human SW620 cells assessed as accumulation at G2/M phase at 1.25 uM after 24 hrs by propidium iodide staining based flow cytometry (reference value: 19%); assay type: functional
[23] = test system: SW-620; experiment: Induction of apoptosis in human SW620 cells assessed as early apoptotic cells at 1.25 uM after 48 hrs by Annexin V-FITC/propidium iodide staining based flow cytometry (reference value: 2.75%); assay type: functional
[24] = test system: SW-620; experiment: Induction of apoptosis in human SW620 cells assessed as late apoptotic cells at 10 uM after 24 hrs by Annexin V-FITC/propidium iodide staining based flow cytometry (reference value: 0.43%); assay type: functional
[25] = test system: SW-620; experiment: Induction of apoptosis in human SW620 cells assessed as necrotic cells at 5 uM after 48 hrs by Annexin V-FITC/propidium iodide staining based flow cytometry (reference value: 0.23%); assay type: functional
[26] = test system: SW-620; experiment: Induction of apoptosis in human SW620 cells assessed as necrotic cells at 10 uM after 48 hrs by Annexin V-FITC/propidium iodide staining based flow cytometry (reference value: 0.23%); assay type: functional
[27] = test system: SW-620; experiment: Induction of apoptosis in human SW620 cells assessed as live cells at 10 uM after 24 hrs by Annexin V-FITC/propidium iodide staining based flow cytometry (reference value: 97.03%); assay type: functional
[28] = test system: SW-620; experiment: Induction of apoptosis in human SW620 cells assessed as early apoptotic cells at 2.5 uM after 72 hrs by Annexin V-FITC/propidium iodide staining based flow cytometry (reference value: 2.1%); assay type: functional

Compound	Activity [1]	Activity [2]	Activity [3]	inhibition at 20 µM [4]	Activity [5]	Activity [6]	pIC50 [7]	inhibition at 20 µM [8]	pIC50 [9]	Activity [10]	Activity [11]	Activity [12]	Activity [13]	Activity [14]	Activity [15]	Activity [16]	Activity [17]	Activity [18]	Activity [19]	inhibition [20]	also measured
COc1ccc(/C=C2\CCC/C(=C\c3cc(OC)c(OC)c(OC)c3)C2=O)cc1OC	0.35%	0.37%	55.03%	> 50%	1.36%	0.33%	5.77	> 50%	5.24	34.33%	12%	0.82%	93%	3.48%	79.03%	50%	0.24%	93.6%	86.22%	Active	Activity [21]: 66.34%; Activity [22]: 20%; Activity [23]: 6.01%; Activity [24]: 12.66%; Activity [25]: 1.55%; Activity [26]: 1.3%; Activity [27]: 46.2%; Activity [28]: 14.37%
COc1ccc(/C=C2\CCC/C(=C\c3cccc(O)c3)C2=O)cc1OC	2.26%	0.92%	73.65%	> 50%	0.78%	1.23%	5.74	> 50%	5.17	92.34%	12.04%	0.23%	81.02%	10.2%	91.27%	49%	0.22%	97.9%	93.7%	Active	Activity [21]: 63.72%; Activity [22]: 24%; Activity [23]: 4.11%; Activity [24]: 7.42%; Activity [25]: 2.86%; Activity [26]: 1.06%; Activity [27]: 50.73%; Activity [28]: 4.52%
